The source made the active and inactive calls. No cut-off for these calls is given here.
Key:
HaCaT [1] = assay: Cytotoxicity against human HaCaT cells at 1 to 50 uM after 24 hrs by LDH release assay; type: cell-based
Summary of the method: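 HaCaT cells were grown in high-glucose DMEM with 10% FBS to 80% confluency. They were exposed 24 h to compound at 1–50 µM (final DMSO ≤0.1%). LDH release was expressed as a percentage of Triton X-100 lysis (100%); mean of three experiments.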

HaCaT [2] = assay: Antiproliferative activity against human HaCaT cells after 24 hrs by BrdU incorporation assay; type: functional, cell-based
Summary of the method: (§1)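 HaCaT human keratinocytes were grown in high-glucose DMEM with 10% FBS and 2 mM L-glutamine at 37 °C and 5% CO2 to 80% confluency. Cells were treated 24 h with compound at 1, 10 or 50 µM (final DMSO ≤0.1%). Proliferation was read by BrdU incorporation as % of DMSO control; three experiments.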

HaCaT [3] = assay: Antiproliferative activity against human HaCaT cells at 10 uM after 24 hrs by BrdU incorporation assay; type: functional, cell-based; summary of the method: as §1
HaCaT [4] = assay: Antiproliferative activity against human HaCaT cells at 50 uM after 24 hrs by BrdU incorporation assay; type: functional, cell-based; summary of the method: as §1
HaCaT [5] = assay: Antiproliferative activity against human HaCaT cells at 1 uM after 24 hrs by BrdU incorporation assay; type: functional, cell-based; summary of the method: as §1
[6] = target: T1, Prostaglandin G/H synthase 1 (Mus musculus, UniProt P22437); assay: Inhibition of COX-1 in mouse J774 cells assessed as reduction in PGE2 level using arachidonic acid as substrate preincubated for 15 mins followed by incubation with arachidonic acid for 30 mins by radio immunoassay; type: cell-based
T1 sequence (P22437 whole entry): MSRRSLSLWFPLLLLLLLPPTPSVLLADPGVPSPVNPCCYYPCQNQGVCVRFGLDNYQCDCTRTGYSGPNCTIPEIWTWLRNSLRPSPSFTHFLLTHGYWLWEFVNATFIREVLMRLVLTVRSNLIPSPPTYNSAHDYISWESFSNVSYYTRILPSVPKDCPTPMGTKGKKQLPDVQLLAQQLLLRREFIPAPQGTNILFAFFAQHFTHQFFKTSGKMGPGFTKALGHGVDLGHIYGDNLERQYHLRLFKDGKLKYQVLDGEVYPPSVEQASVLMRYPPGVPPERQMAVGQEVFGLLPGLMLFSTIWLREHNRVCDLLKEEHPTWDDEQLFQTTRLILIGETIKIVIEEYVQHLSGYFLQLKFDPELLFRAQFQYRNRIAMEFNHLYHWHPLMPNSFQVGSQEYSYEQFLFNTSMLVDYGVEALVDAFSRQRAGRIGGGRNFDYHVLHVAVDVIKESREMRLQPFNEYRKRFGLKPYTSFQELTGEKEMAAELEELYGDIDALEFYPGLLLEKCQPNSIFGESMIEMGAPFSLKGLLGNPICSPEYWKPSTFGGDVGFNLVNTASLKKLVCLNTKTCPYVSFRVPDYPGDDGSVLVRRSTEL
Summary of the method: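 Murine J774 macrophages (2.5 × 10^5 cells/mL) were adhered 2 h at 37 °C and given fresh medium. Cells were pretreated with compound at 100 µM for 15 min, then incubated 30 min at 37 °C with 15 µM arachidonic acid. Supernatant PGE2 was measured by RIA as % inhibition versus control; triplicate wells, three experiments, IC50 from a sigmoidal variable-slope fit.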

[7] = target: T2, Prostaglandin G/H synthase 2 (Mus musculus, UniProt Q05769); assay: Inhibition of COX-2 in mouse J774 cells assessed as reduction in LPS-induced PGE2 level incubated for 24 hrs by radio immunoassay; type: cell-based
T2 sequence (Q05769 whole entry): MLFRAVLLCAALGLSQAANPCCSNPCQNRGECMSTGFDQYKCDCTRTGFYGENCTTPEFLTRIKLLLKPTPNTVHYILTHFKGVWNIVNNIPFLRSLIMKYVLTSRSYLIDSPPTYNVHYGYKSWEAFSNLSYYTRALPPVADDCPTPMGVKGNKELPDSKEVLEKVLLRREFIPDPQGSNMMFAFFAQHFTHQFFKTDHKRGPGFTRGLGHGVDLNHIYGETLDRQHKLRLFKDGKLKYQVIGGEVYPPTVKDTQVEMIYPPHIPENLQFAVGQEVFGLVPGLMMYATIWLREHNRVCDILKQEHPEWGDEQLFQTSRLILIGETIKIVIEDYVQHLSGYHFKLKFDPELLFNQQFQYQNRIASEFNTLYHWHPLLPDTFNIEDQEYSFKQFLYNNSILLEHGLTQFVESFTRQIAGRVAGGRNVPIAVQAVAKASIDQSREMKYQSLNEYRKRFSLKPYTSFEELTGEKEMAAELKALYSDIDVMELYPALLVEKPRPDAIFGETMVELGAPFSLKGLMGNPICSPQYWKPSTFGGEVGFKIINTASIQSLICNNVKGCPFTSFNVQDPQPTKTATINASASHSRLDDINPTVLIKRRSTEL
Summary of the method: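 Murine J774 macrophages were stimulated for 24 h with E. coli LPS (10 µg/mL) to induce COX-2, with or without compound (0.001–10 µM). Supernatant PGE2 was measured by RIA as % inhibition of production versus control; triplicate wells, mean of three experiments, IC50 from a sigmoidal variable-slope fit.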

Mus musculus = species: Mus musculus; assay: Selectivity ratio of IC50 for mouse COX-1 to IC50 for mouse COX-2
Summary of the method: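 In J774 cells, the ratio was taken as COX-1 IC50 over COX-2 IC50. COX-1 activity: 15 min compound pretreatment, then 30 min with 15 µM arachidonic acid. COX-2 activity: 24 h LPS (10 µg/mL) induction with compound. PGE2 was measured by RIA in both; IC50 values came from sigmoidal fits of three experiments.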

Row | Structure (SMILES) | Activity (HaCaT [1]) | Activity (HaCaT [2]) | Activity (HaCaT [3]) | Activity (HaCaT [4]) | Activity (HaCaT [5]) | IC50 [6] | IC50 [7] | Ratio IC50 (Mus musculus)
1 | Cc1c(CCOCCF)cc(-c2ccc(S(C)(=O)=O)cc2)n1-c1ccc(F)cc1 | Non-toxic | Dose-dependent effect | Active | Active | inactive | > 100000 nM | 13 nM | > 7690
2 | CCCOCCc1cc(-c2ccc(S(C)(=O)=O)cc2)n(-c2ccc(F)c(F)c2)c1C | Non-toxic | Dose-dependent effect | Active | Active | inactive | > 100000 nM | 18 nM | > 5560
3 | Cc1c(CCOCCF)cc(-c2ccc(S(C)(=O)=O)cc2)n1-c1ccc(F)c(F)c1 | Non-toxic | Dose-dependent effect | Active | Active | inactive | > 100000 nM | 29 nM | > 3450
4 | Cc1c(CCOCCF)cc(-c2ccc(S(C)(=O)=O)cc2)n1-c1cccc(F)c1 | Non-toxic | Dose-dependent effect | Active | Active | inactive | > 100000 nM | 140 nM | > 714
5 | CCCOCCc1cc(-c2ccc(S(C)(=O)=O)cc2)n(-c2cccc(F)c2)c1C | Non-toxic | inactive | inactive | inactive | inactive | > 100000 nM | 13 nM | > 7690
6 | Cc1c(CCOCCCF)cc(-c2ccc(S(C)(=O)=O)cc2)n1-c1cccc(F)c1 | Non-toxic | inactive | inactive | inactive | inactive | > 100000 nM | 135 nM | > 2860
7 | Cc1c(CCOCCCF)cc(-c2ccc(S(C)(=O)=O)cc2)n1-c1ccc(F)c(F)c1 | Non-toxic | Dose-dependent effect | Active | Active | inactive | > 100000 nM | 19 nM | > 5260

From ChEMBL document CHEMBL3758101, “Synthesis and biological evaluation of fluorinated 1,5-diarylpyrrole-3-alkoxyethyl ether derivatives as selective COX-2 inhibitors endowed with anti-inflammatory activity” (Eur J Med Chem, 2016)
